Results from ChEMBL document CHEMBL1153564 (Antimicrob Agents Chemother, 2008).
Converted amounts (≈) assume the structure as drawn. The source made the active and inactive calls. The rule behind the calls is not given here. Starred links: 1 amine or outer side, 2 acyl side, 3 side chain; linkers in the order of their positions; H or OH if unused. Positions of bridges follow the written chain, without caps; N, C: chain ends. Non-standard residues stand in square brackets, D forms with d. Residues, ends and D or L forms follow the SMILES beside them. *: point of attachment. pTerphenylCO(4''-OnC5H11) = CCCCCOc1ccc(-c2ccc(-c3ccc(C(=O)*)cc3)cc2)cc1; Orn(4R-OH,5R-OH) = O=C([C@H](C[C@@H](O)[C@@H](O)N[*:3])N[*:1])[*:2]; hTyr(3S-OH,4S-OH) = N[C@H](C(=O)O)[C@H](O)[C@@H](O)c1ccc(O)cc1; Pro(3S-OH,4S-Me) = C[C@H]1CN[C@H](C(=O)O)[C@H]1O; Hyp = O=C(O)[C@@H]1C[C@@H](O)CN1

What was measured:
Nakaseomyces glabratus [1] = assay: Antifungal activity against Candida glabrata 5376 infected in neutropenic ICR/Swiss mouse candidiasis model assessed as dose required to maintain […] of 3.71 +/- 0.21 log10CFU per kidney administered intraperitoneally every 16 hrs up to 4 days measured per 96 hrs
Candida albicans [2] = assay: Antifungal activity against Candida albicans K-1 infected in neutropenic ICR/Swiss mouse candidiasis model assessed as dose required to maintain […] of 3.90 +/- 0.15 log10CFU per kidney administered intraperitoneally every 24 hrs up to 4 days measured per 96 hrs; assay type: functional
Summary of the method: (§1)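 Neutropenic mice were infected iv with C. albicans K-1 2 h before therapy. Total doses of 1.25, 5, 20, 80 and 320 mg/kg/96 h were split into 1, 2, 4 or 6 ip doses (q96h, q48h, q24h, q16h), three mice per regimen. Effect is the log10 CFU/kidney relative to untreated controls at 96 h. Static and 1-log doses were taken from a Hill model fit.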

Nakaseomyces glabratus [3] = assay: Antifungal activity against Candida glabrata 35315 infected in neutropenic ICR/Swiss mouse candidiasis model assessed as fungal count per kidney administered 2 hrs postinfection measured up to 48 hrs; assay type: functional
Summary of the method: (§2)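 Female ICR/Swiss mice (23–27 g) made neutropenic with cyclophosphamide s.c. (150 mg/kg day −4, 100 mg/kg day −1, 100 mg/kg day +2). Infected by tail vein with 0.1 ml inoculum (~6.1 log10 CFU/ml). Kidneys of untreated mice were homogenised and plated on SDA for 24 h at 35°C. Growth over 48 h is given as log10 CFU/kidney.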

Nakaseomyces glabratus [4] = assay: Antifungal activity against Candida glabrata 5376 infected in neutropenic ICR/Swiss mouse candidiasis model assessed as prolongation of fungal growth suppression at 1.25 mg/kg, ip administered 2 hrs postinfection as single dose by time-kill assay; assay type: functional; details: route intraperitoneal
Summary of the method: (§3)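 Single ip dose of 1.25, 5 or 20 mg/kg given 2 h after iv infection of neutropenic mice. Groups of 3 treated and 3 control mice sampled at 1–24 h intervals over 96 h. Kidney homogenates plated on SDA, 24 h at 35°C. PAFE = time for treated burden to rise 1 log10 CFU/kidney after serum level fell below MIC, minus the same time in controls.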

Serum = assay: Fraction unbound in Candida glabrata 5376-infected neutropenic ICR/Swiss mouse serum at 1.25 mg/kg, ip administered 2 hrs postinfection as single dose; assay type: ADME, organism-based; parameters: dose 1.25 mg/kg, route intraperitoneal; details: in vivo
Nakaseomyces glabratus [5] = assay: Antifungal activity against Candida glabrata 570 infected in neutropenic ICR/Swiss mouse candidiasis model assessed as fungal count per kidney administered 2 hrs postinfection measured up to 48 hrs; assay type: functional
Summary of the method: as §2

Candida albicans [6] = assay: Antifungal activity against Candida albicans K-1 infected in neutropenic ICR/Swiss mouse candidiasis model assessed as dose required to maintain […] of 3.90 +/- 0.15 log10CFU per kidney administered intraperitoneally once every 96 hrs measured per 96 hrs; assay type: functional
Summary of the method: as §1

Nakaseomyces glabratus [7] = assay: Antifungal activity against Candida glabrata 37661 assessed as partial growth inhibition after 24 hrs by CLSI end point method; assay type: functional; details: Nakaseomyces glabratus, 37661, 24 h
Summary of the method: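 Two end points were read against the drug-free control well: partial growth inhibition (the CLSI end point) and complete inhibition. Run in duplicate on four separate occasions; the value is the mean. Drug stock was made in DMSO and diluted in 0.9% NaCl.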

Nakaseomyces glabratus [8] = assay: Antifungal activity against Candida glabrata 33609 infected in neutropenic ICR/Swiss mouse candidiasis model assessed as dose required for 1-log10 reduction in […] per kidney administered intraperitoneally every 24 hrs up to 4 days measured per 24 hrs; assay type: functional
Summary of the method: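 Neutropenic mice (cyclophosphamide sc on days −4, −1 and +2) were infected iv 2 h before therapy. Five total doses from 0.078 to 20 mg/kg/24 h were given ip q24h for 4 days, three mice per regimen. Kidney CFU were measured at the end of therapy. Static and 1-log-kill doses were derived from a Hill sigmoid dose-effect fit.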

Nakaseomyces glabratus [9] = assay: Antifungal activity against Candida glabrata 5376 infected in neutropenic ICR/Swiss mouse candidiasis model assessed as suppression of fungal regrowth at 1.25 mg/kg, ip administered 2 hrs postinfection as single dose by time-kill assay; assay type: functional, organism-based; parameters: dose 1.25 mg/kg
Summary of the method: as §3

Nakaseomyces glabratus [10] = assay: Antifungal activity against Candida glabrata 513 infected in neutropenic ICR/Swiss mouse candidiasis model assessed as dose required for 1-log10 reduction in […] per kidney administered intraperitoneally every 24 hrs up to 4 days measured per 24 hrs; assay type: functional
Summary of the method: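 Neutropenic mouse disseminated candidiasis, with i.p. therapy starting 2 h after i.v. infection. Five total doses of 0.078–20 mg/kg/24 h were given q24h for 4 days, three mice per dose. Kidney CFU were counted at the end and compared with untreated controls. The dose giving a 1 log10 CFU/kidney reduction was derived from the sigmoid Hill dose–effect model.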

Nakaseomyces glabratus [11] = assay: Antifungal activity against Candida glabrata 5376 infected in neutropenic ICR/Swiss mouse candidiasis model assessed as prolongation of fungal growth suppression at 5 mg/kg, ip administered 2 hrs postinfection as single dose by time-kill assay; assay type: functional; details: route intraperitoneal
Summary of the method: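 Neutropenic mice were infected i.v. and 2 h later given a single i.p. dose (1.25, 5 or 20 mg/kg). Groups of three treated and three control mice were killed at intervals over 96 h, and kidney CFU were counted on SDA (limit 100 CFU/ml). The post-antifungal effect is t − c: the time for a 1 log10 CFU/kidney increase once serum levels fall below the MIC in treated mice, minus the same time in controls.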

Nakaseomyces glabratus [12] = assay: Antifungal activity against Candida glabrata 33609 assessed as complete growth inhibition after 24 hrs by CLSI end point method; assay type: functional; details: Nakaseomyces glabratus, 33609, 24 h
Summary of the method: (§4)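 CLSI M27-A2 broth dilution. Two end points read against the drug-free control well: partial inhibition (CLSI end point) and complete inhibition. Run in duplicate on four separate occasions; value is the mean. Drug stock in DMSO, diluted in 0.9% NaCl.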

Mus musculus = assay: Cmax in serum of neutropenic ICR/Swiss mouse candidiasis model at 80 mg/kg, ip up to 4 hrs by reverse-phase high-pressure liquid chromatography; assay type: ADME, organism-based; parameters: dose 80 mg/kg, route intraperitoneal; details: in vivo
Summary of the method: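 Infected neutropenic ICR/Swiss mice given single ip doses (5, 20 or 80 mg/kg; 0.2 ml); serum from three isoflurane-anaesthetised mice at 1, 4, 8, 12, 24 and 48 h, stored at −80°C, assayed by reverse-phase HPLC with fluorescence detection, loratadine internal standard, linear 10–50,000 ng/ml. Noncompartmental analysis; half-life by nonlinear least squares.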

Candida albicans [13] = assay: Antifungal activity against Candida albicans K-1 infected in neutropenic ICR/Swiss mouse candidiasis model assessed as […] burden per kidney administered intraperitoneally every 24 hrs up to 4 days measured per 96 hrs; assay type: functional; details: K-1, Kidney, ip
Summary of the method: as §1

Nakaseomyces glabratus [14] = assay: Antifungal activity against Candida glabrata 34341 infected in neutropenic ICR/Swiss mouse candidiasis model assessed as fungal count per kidney administered 2 hrs postinfection measured up to 48 hrs; assay type: functional
Summary of the method: as §2

Candida albicans [15] = assay: Antifungal activity against Candida albicans 98-17 assessed as partial growth inhibition after 24 hrs by CLSI end point method; assay type: functional; details: 98-17, 24 h
Summary of the method: as §4

## CCCCCOc1ccc(-c2ccc(-c3ccc(C(=O)N[C@H]4C[C@@H](O)[C@@H](O)NC(=O)[C@@H]5[C@@H](O)[C@@H](C)CN5C(=O)[C@H]([C@@H](C)O)NC(=O)[C@H]([C@H](O)[C@@H](O)c5ccc(O)cc5)NC(=O)[C@@H]5C[C@@H](O)CN5C(=O)[C@H]([C@@H](C)O)NC4=O)cc3)cc2)cc1 [ANIDULAFUNGIN] ({pTerphenylCO(4''-OnC5H11)}-[Orn(4R-OH,5R-OH)]T[Hyp][hTyr(3S-OH,4S-OH)]T[Pro(3S-OH,4S-Me)]; lactam 1-C)
Nakaseomyces glabratus [1]
  Activity: 30 mg/kg
Candida albicans [2]
  Activity: 5 mg/kg
Nakaseomyces glabratus [3]
  log10cfu: 0.97
Nakaseomyces glabratus [4]
  Activity: 19 h
Serum
  Fu: 1%
Nakaseomyces glabratus [5]
  log10cfu: 2.45
Candida albicans [6]
  Activity: 3.07 mg/kg
Nakaseomyces glabratus [7]
  MIC: 2 µg/mL (≈ 1.75 µM)
Nakaseomyces glabratus [8]
  Activity: 4.21 mg/kg
Nakaseomyces glabratus [9]
  Activity: Active
Nakaseomyces glabratus [10]
  Activity: 4.13 mg/kg
Nakaseomyces glabratus [11]
  Activity: 19 h
Nakaseomyces glabratus [12]
  MIC: 0.12 µg/mL (≈ 0.105 µM)
Mus musculus
  Cmax: 60 µg/mL
Candida albicans [13]
  ED50: 3.5 mg/kg
Nakaseomyces glabratus [14]
  log10cfu: 1.82
Candida albicans [15]
  MIC: 0.03 µg/mL (≈ 0.0263 µM)
